{"source": "ChEMBL document CHEMBL1122923", "about": "“Structural features of imidazole derivatives that enhance styrene oxide hydrolase activity in rat hepatic microsomes” (J Med Chem, 1985)", "key": {"[1]": {"organism": "Rattus norvegicus", "experiment": "Enhancement of styrene hydrolase activity was determined in male wistar rat hepatic microsomes given to phenobarbital treated rats", "settings": "Liver", "summary_of_the_method": "(§1)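 Rats were given phenobarbital 80 mg/kg ip daily for 3 days before washed hepatic microsomes were prepared. Ratio of activity with vs without derivative, from 3-4 rats or individual values.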"}, "[2]": {"organism": "Rattus norvegicus", "experiment": "Enhancement of styrene hydrolase activity was determined in male wistar rat hepatic microsomes given to 3-methylcholanthrene treated rats", "settings": "Liver", "summary_of_the_method": "(§2)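 Male Wistar rats were pretreated ip with 3-methylcholanthrene 40 mg/kg daily for 3 days; washed liver microsomes were then prepared. Reported as activity ratio ± SD, n = 3-4 or individual.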"}, "[3]": {"organism": "Rattus norvegicus", "experiment": "Enhancement of styrene hydrolase activity was determined in male wistar rat hepatic microsomes given to untreated rats", "settings": "Liver", "summary_of_the_method": "(§3)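 Hepatic microsomes (washed) from untreated male Wistar rats (200 ± 20 g). Incubation: 0.25 M Tris-Cl pH 8.7, 0.03% Tween-80, 0.1-0.2 mg protein, 37 °C, 10 min, stopped with hexanes, duplicate tubes. Enhancement is the activity ratio with/without derivative, mean ± SD of 3-4 rats.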"}, "[4]": {"target": "T1, Epoxide hydrolase 1 (Rattus norvegicus) (UniProt P07687)", "T1 sequence (whole entry)": "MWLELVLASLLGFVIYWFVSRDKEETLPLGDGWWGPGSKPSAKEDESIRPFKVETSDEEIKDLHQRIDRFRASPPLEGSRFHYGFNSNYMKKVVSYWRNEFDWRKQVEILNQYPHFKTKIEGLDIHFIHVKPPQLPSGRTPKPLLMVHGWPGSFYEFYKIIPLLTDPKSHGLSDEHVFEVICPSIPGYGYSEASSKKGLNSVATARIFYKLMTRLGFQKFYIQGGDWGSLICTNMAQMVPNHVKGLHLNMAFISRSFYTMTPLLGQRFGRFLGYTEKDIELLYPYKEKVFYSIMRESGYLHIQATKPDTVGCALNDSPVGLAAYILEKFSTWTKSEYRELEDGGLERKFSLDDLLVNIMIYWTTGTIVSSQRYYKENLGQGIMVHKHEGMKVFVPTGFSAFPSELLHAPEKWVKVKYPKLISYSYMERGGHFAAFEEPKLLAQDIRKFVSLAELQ", "experiment": "Enhanced styrene oxide hydrolase activity pH 8.7", "assay_type": "functional", "summary_of_the_method": "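Imidazoles were added from aqueous solution, with diluted HCl or solvent in reference tubes, and incubated 10 min at 37 °C. Hexane stopped the reaction; tubes were run in duplicate. E100 (the concentration giving a 100% rise) came from the linear concentration-effect plot; mean ± SD over n rats.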"}, "[5]": {"experiment": "Partition coefficient (logP)", "assay_type": "physicochemical", "settings": "octanol/water"}, "[6]": {"target": "T1, Epoxide hydrolase 1 (Rattus norvegicus)", "experiment": "(§4) Enhancement of epoxide hydrolase activity", "summary_of_the_method": "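Microsomes from untreated rats, or rats given PB 80 mg/kg or 3MC 40 mg/kg ip daily for 3 days; 0.1-0.2 mg protein, 0.25 M Tris-Cl pH 8.7, 0.03% Tween-80. Value is the ratio of activity with to without derivative; mean ± SD, 3-4 rats.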"}, "[7]": {"organism": "Rattus norvegicus", "experiment": "Maximum enhancement of styrene oxide hydrolase activity was reported at compound concentration of 1e-3 M"}, "[8]": {"organism": "Rattus norvegicus", "experiment": "Enhancement of styrene hydrolase activity was determined in male wistar rat hepatic microsomes given to 3-methylcholanthrene treated rats.", "settings": "Liver", "summary_of_the_method": "as §2"}, "[9]": {"organism": "Rattus norvegicus", "experiment": "Enhancement of styrene hydrolase activity was determined in male wistar rat hepatic microsomes given to phenobarbital treated rats.", "settings": "Liver", "summary_of_the_method": "as §1"}, "[10]": {"organism": "Rattus norvegicus", "experiment": "Enhancement of styrene hydrolase activity was determined in male wistar rat hepatic microsomes given to untreated rats.", "settings": "Liver", "summary_of_the_method": "as §3"}, "[11]": {"organism": "Rattus norvegicus", "experiment": "Maximum enhancement of styrene oxide hydrolase activity was reported at compound concentration of 1e-2M"}, "[12]": {"organism": "Rattus norvegicus", "experiment": "Maximum enhancement of styrene oxide hydrolase activity was reported at compound concentration of 5e-3 M"}, "[13]": {"organism": "Rattus norvegicus", "experiment": "Maximum enhancement of styrene oxide hydrolase activity was reported at compound concentration of 5e-4 M", "summary_of_the_method": "(§5)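 Washed liver microsomes from untreated male Wistar rats (200 ± 20 g), stored at -20 °C. Tubes (0.145 mL) held 0.25 M Tris-Cl pH 8.7, 0.03% Tween-80, 0.1-0.2 mg microsomal protein and ¹⁴C-styrene oxide. Imidazoles were added from aqueous solution, in duplicate tubes at each concentration. Incubation was 10 min at 37 °C, stopped with hexanes. Maximum enhancement is the highest activity ratio (with/without additive) observed; mean ± SD over individual rats.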"}, "[14]": {"organism": "Rattus norvegicus", "experiment": "Maximum enhancement of styrene oxide hydrolase activity was reported at compound concentration of 1e-4M", "summary_of_the_method": "as §5"}, "[15]": {"target": "T1, Epoxide hydrolase 1 (Rattus norvegicus)", "experiment": "as §4", "summary_of_the_method": "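Microsomes from untreated rats with a concentration series of N-1-substituted imidazoles added from aqueous solution. Styrene oxide hydrolysis in 0.25 M Tris-Cl pH 8.7, 0.03% Tween-80, 10 min, duplicate tubes, no-tissue blanks. E100 is the concentration giving 100% enhancement, read from the linear concentration-effect range using at least three concentrations on each side. Mean ± SD over individual rats.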", "remark": "listed apart in the source"}, "[16]": {"organism": "Rattus norvegicus", "experiment": "Maximum enhancement of styrene oxide hydrolase activity was reported at compound concentration of 5e-2M"}, "[17]": {"organism": "Rattus norvegicus", "experiment": "Maximum enhancement of styrene oxide hydrolase activity was reported at compound concentration of 1e-1M"}}}
{"smiles": "c1ccc(C2NCCN2)cc1", "values": [{"measurement": "Enhancement", "setting": "[1]", "value": 1.11}, {"measurement": "Enhancement", "setting": "[2]", "value": 1.15}, {"measurement": "Enhancement", "setting": "[3]", "value": 1.19}]}
{"smiles": "Oc1ccc(-n2ccnc2)cc1", "values": [{"measurement": "E100", "setting": "[4]", "value": 240, "unit": "µM"}, {"measurement": "logP", "setting": "[5]; read-out: logP", "value": 0.94}, {"measurement": "Log 1/E100", "setting": "[6]", "value": 3.62}, {"measurement": "Max enhancement", "setting": "[7]", "value": 3.8}]}
{"smiles": "c1ccc(-c2c[nH]cn2)cc1", "values": [{"measurement": "Enhancement", "setting": "[8]", "value": 2.61}, {"measurement": "Enhancement", "setting": "[9]", "value": 2.45}, {"measurement": "Enhancement", "setting": "[10]", "value": 2.3}]}
{"smiles": "O=[N+]([O-])c1ccc(-n2ccnc2)cc1", "values": [{"measurement": "E100", "setting": "[4]", "value": 3900, "unit": "µM"}, {"measurement": "logP", "setting": "[5]; read-out: logP", "value": 1.19}, {"measurement": "Log 1/E100", "setting": "[6]", "value": 2.4}, {"measurement": "Max enhancement", "setting": "[7]", "value": 1.3}]}
{"smiles": "c1ccc(-n2ccnc2)cc1", "values": [{"measurement": "Enhancement", "setting": "[1]", "value": 3.15}, {"measurement": "E100", "setting": "[4]", "value": 330, "unit": "µM"}, {"measurement": "logP", "setting": "[5]; read-out: logP", "value": 1.48}, {"measurement": "Log 1/E100", "setting": "[6]", "value": 3.48}, {"measurement": "Max enhancement", "setting": "[11]", "value": 4.7}, {"measurement": "Enhancement", "setting": "[2]", "value": 3.75}, {"measurement": "Enhancement", "setting": "[3]", "value": 3.34}]}
{"smiles": "c1ccc(Cn2ccnc2)cc1", "note": "[BENZYLIMIDAZOLE]", "values": [{"measurement": "Max enhancement", "setting": "[12]", "value": 5.7}, {"measurement": "E100", "setting": "[4]", "value": 230, "unit": "µM"}, {"measurement": "logP", "setting": "[5]; read-out: logP", "value": 2.01}, {"measurement": "Log 1/E100", "setting": "[6]", "value": 3.64}]}
{"smiles": "Clc1ccc(COC(Cn2ccnc2)c2ccc(Cl)cc2Cl)c(Cl)c1", "note": "(centres undefined) [MICONAZOLE]", "values": [{"measurement": "Max enhancement", "setting": "[13]", "value": 3.1}, {"measurement": "E100", "setting": "[4]", "value": 84, "unit": "µM"}, {"measurement": "logP", "setting": "[5]; read-out: logP", "value": 5.84}, {"measurement": "Log 1/E100", "setting": "[6]", "value": 4.08}]}
{"smiles": "Clc1ccccc1C(c1ccccc1)(c1ccccc1)n1ccnc1", "note": "[CLOTRIMAZOLE]", "values": [{"measurement": "Max enhancement", "setting": "[14]", "value": 5.4}, {"measurement": "E100", "setting": "[4]", "value": 6.2, "unit": "µM"}, {"measurement": "logP", "setting": "[5]", "value": 6.14}, {"measurement": "Log 1/E100", "setting": "[15]", "value": 5.21}]}
{"smiles": "Fc1ccc(-n2ccnc2)cc1", "values": [{"measurement": "Max enhancement", "setting": "[12]", "value": 4.4}, {"measurement": "E100", "setting": "[4]", "value": 550, "unit": "µM"}, {"measurement": "logP", "setting": "[5]; read-out: logP", "value": 1.67}, {"measurement": "Log 1/E100", "setting": "[6]", "value": 3.26}]}
{"smiles": "Cn1ccnc1", "note": "[1-METHYLIMIDAZOLE]", "values": [{"measurement": "E100", "setting": "[4]", "value": 12000, "unit": "µM"}, {"measurement": "logP", "setting": "[5]; read-out: logP", "value": 0.28}, {"measurement": "Log 1/E100", "setting": "[6]", "value": 1.94}, {"measurement": "Max enhancement", "setting": "[16]", "value": 3.9}]}
{"smiles": "CCn1ccnc1", "values": [{"measurement": "E100", "setting": "[4]", "value": 2800, "unit": "µM"}, {"measurement": "logP", "setting": "[5]; read-out: logP", "value": 0.81}, {"measurement": "Log 1/E100", "setting": "[15]", "value": 2.55}, {"measurement": "Max enhancement", "setting": "[16]", "value": 4.6}]}
{"smiles": "CC(=O)N1CCN(c2ccc(OCC3COC(Cn4ccnc4)(c4ccc(Cl)cc4Cl)O3)cc2)CC1", "note": "(centres undefined)", "values": [{"measurement": "E100", "setting": "[4]", "value": 54, "unit": "µM"}, {"measurement": "Max enhancement", "setting": "[7]", "value": 3.3}]}
{"smiles": "c1c[nH]cn1", "note": "[IMIDAZOLE]", "values": [{"measurement": "Max enhancement", "setting": "[17]", "value": 5.1}, {"measurement": "E100", "setting": "[4]", "value": 8800, "unit": "µM"}, {"measurement": "logP", "setting": "[5]; read-out: logP", "value": -0.42}, {"measurement": "Log 1/E100", "setting": "[15]", "value": 2.05}]}
{"smiles": "c1ccc(-c2ncc[nH]2)cc1", "values": [{"measurement": "Enhancement", "setting": "[8]", "value": 2.09}, {"measurement": "Enhancement", "setting": "[9]", "value": 1.99}, {"measurement": "Enhancement", "setting": "[10]", "value": 2}]}
